# ERa coact inh = ER-alpha (human) coactivator binding inhibition; P03372; 86,000 compounds, 1.7% hits; TR-FRET ER-alpha LBD / SRC-1 peptide, estradiol-bound; inhibition, % at 25.6 µM; in the data active = inhibition above about 50%;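 also: 0% = receptor plus peptide control and 100% = peptide only without receptor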
# RORa activator = activates the human nuclear receptor RORA. P35398. CHO-K1 Gal4-RORA LBD luciferase reporter, luminescence; percent increase over mock-subtracted basal signal. activation, % at 10 µM. 65,000 compounds, 1.5% hits. AID 560;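 active = activation above the mean of all tested compounds plus 3 SD, cut at about 49% in these data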;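 also: 0% = DMSO-treated RORA cells and 100% = added signal equal to DMSO minus mock-transfected cells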
# ERa coact pot = ER-alpha (human) coactivator binding potentiation; P03372; AID 639; coactivator binding (% of control), % at 25.6 µM; TR-FRET ERalpha-LBD/SRC-Cy5 coactivator binding, 2 h; 100 = basal binding, no effect; 86,000 compounds, 1.3% hits; in the data active = activity above about 200%;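 also: binding measured in presence of low estradiol as agonist stimulus; 0% = peptide alone without receptor and 100% = receptor with peptide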
# ERb SRC1 inh = blocks coactivator binding to human estrogen receptor beta; Q92731; TR-FRET ER-beta LBD / SRC1-Cy5 peptide binding; receptor agonist-loaded with 1 µM estradiol; inhibition, % at 25.6 µM; 86,000 compounds, 1.3% hits; AID 633;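 active = compounds whose percent inhibition of the receptor-coactivator binding signal exceeds about 50% in the single-dose screen, limit read from the data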;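 also: 0% = receptor plus peptide wells without compound and 100% = peptide-only wells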
# Target sequence (Q92731 whole entry, looked up, the tested form may be a part): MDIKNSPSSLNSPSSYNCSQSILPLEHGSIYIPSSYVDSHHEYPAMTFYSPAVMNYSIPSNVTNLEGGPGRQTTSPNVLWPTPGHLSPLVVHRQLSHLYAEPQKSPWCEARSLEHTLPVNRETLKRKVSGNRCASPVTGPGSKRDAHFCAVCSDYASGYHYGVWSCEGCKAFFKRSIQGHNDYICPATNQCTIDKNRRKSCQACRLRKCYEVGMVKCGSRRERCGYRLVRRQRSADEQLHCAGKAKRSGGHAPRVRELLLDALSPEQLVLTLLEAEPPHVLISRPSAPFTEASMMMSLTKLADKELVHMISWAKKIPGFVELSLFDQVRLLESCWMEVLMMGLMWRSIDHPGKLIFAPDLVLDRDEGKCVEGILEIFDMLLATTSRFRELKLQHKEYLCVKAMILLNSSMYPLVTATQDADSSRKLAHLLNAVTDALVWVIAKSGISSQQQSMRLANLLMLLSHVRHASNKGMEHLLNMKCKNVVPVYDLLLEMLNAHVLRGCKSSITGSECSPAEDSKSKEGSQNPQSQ
# Pyk2 oligo antag = Pyk2 (human) oligomerization antagonism; Q14289; Q293 cells, Pyk2 FERM NanoBiT luminescence; hits give low values; z-score (the deposit names both 25 µM and 10 µM); 99,000 compounds, 0.83% hits;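 active = Z-score of -3 or lower, scaled per plate to the spread of control and sample wells; inactive = z-score above -3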;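 also: negative z-score means lost luminescence so less FERM oligomerization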
# SF1 activator = SF-1 (human) activation | 65,000 compounds, 1.9% hits | activation, % at 10 µM | Q13285 | CHO-K1 Gal4-SF-1 LBD luciferase reporter; % increase over DMSO SF-1-specific signal;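 active = activation above the mean activation of all tested compounds plus 3 SD, cut at about 50% in these data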
#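 Compound – one dose, 10 µM compound, 1% DMSO · Test system – transient Gal4-SF-1 LBD reporter, CHO-K1 · Input – 4,000 cells in each well · Read-out basis – percent activation relative to DMSO median and mock-transfected background · Replicates – single measurement per compound · Technique – steady-glow luciferase luminescence, read after 15 min reagent incubation · Timing – 20 h compound treatment, 37 °C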
# * marks the source's active call; other numbers are inactive results; . = no result shown; [ ] = dose if it differs, or a comment. Compounds with a hit are over-represented: about 4.8% of the library has one in this group of screens.
SMILES,ERa coact inh,RORa activator,ERa coact pot,ERb SRC1 inh,Pyk2 oligo antag,SF1 activator
Cc1ccc(SCCC(=O)N2CCOCC2)cc1,-12,51*,102,-3,0.53,47
Cc1ccccc1-n1c(SC/C(O)=C(\C#N)c2nc3ccccc3[nH]2)nnc1-c1ccncc1,62*[fluorescence artefact?],15,78,54*,-1.7,24
O=C(NCCN1CCCCCC1)c1ccc(N2CCCC2=O)cc1,55*[fluorescence artefact?],-15,155,22,0.13,4
c1ccn2c(SCc3ccc4c(c3)OCO4)nnc2c1,-9,23,110,-6,-0.44,40
N#CCCn1cc(/C=N/O)c(-c2ccc(-c3ccccc3)cc2)n1,-40,34,110,-17,-4.1*,57*
Cc1cccc(S(=O)(=O)c2c(N)n(/N=C/c3ccco3)c3nc4ccccc4nc23)c1,1,-8,253*,10,-0.2,-11
c1ccc(-n2cnnc2SCc2cn3ccsc3n2)cc1,-8,-20,111,-7,0.31,-6
O=C(Nc1cccc(Cl)c1)N1CCCC1,2,.,99,7,0.34,.
Cc1ccnc(NS(=O)(=O)c2ccc(NC(=O)c3ccc(C)o3)cc2)n1,7,.,106,-6,0.08,.
CCCCc1nc2sc3c(c2c(=O)[nH]1)CCC3,4,-15,96,6,-1.1,6
CCC/C(O)=N\S(=O)(=O)c1ccc(N=NN(C)C)cc1,12,.,96,-7,0.18,.
CCN1C(=O)/C(=C2/Sc3ccc(OC)cc3N2C)SC1=Nc1cccc(O)c1,66*,-34,152,64*,-0.85,-51
c1ccc(-c2nc3ccccc3s2)nc1,9,34,104,-12,-0.73,60*
Cc1sc2nc3c4ccccc4c(NCc4ccco4)nn3c(=O)c2c1C,56*[fluorescence artefact?],-23,82,32,0.12,-9
N#Cc1cc(Sc2ccccn2)c(Sc2ccccn2)cc1C#N,-5,8,213*,-4,-1.4,6
CCOC(=O)c1c(C)[nH]c(C(=O)CSc2nnnn2-c2ccccc2)c1C,58*[fluorescence artefact?],-1,205*[fluorescence artefact?],58*[fluorescence artefact?],0.17,-3
COc1cc(C(=O)OCC(=O)NC2CCS(=O)(=O)C2)ccc1OCc1c(C)noc1C (configuration not stated),.,.,.,.,0.07,.
COc1cc(Br)c(C(C)NC(=O)c2ccc(C)cc2)cc1OC (configuration not stated),.,.,.,.,-0.99,.
O=C(c1ccc2ccccc2n1)N1CCN(c2ccccc2O)CC1,-5,.,99,3,-0.79,.
Cn1c(SCc2cc(=O)[nH]c3ccccc23)nnc1-c1ccc(Br)cc1,6,.,90,-4,-0.48,.
O=C1Nc2ccccc2C(O)(C(=O)NCc2ccc3c(c2)OCO3)N1c1ccc(Cl)c(Cl)c1 (configuration not stated),11,.,96,1,-0.15,.
O=C1CC(c2ccco2)CC(O)=C1C=Nc1ccc(Br)cc1 (configuration not stated),6,.,84,9,0.04,.
Cc1cc(C)c2oc(-c3ccc(C)c(NC(=S)NC(=O)c4cccs4)c3)nc2c1,.,.,.,.,-3.7*,.
O=C(NCCCO)c1nc2ccccc2s1,-3,-7,101,-9,-0.48,20
Cn1c(C(=O)OC(C(=O)NC2CCCCC2)c2ccncc2)cc2sccc21 (configuration not stated),42,-5,263*[fluorescence artefact?],27,-1.8,-16
SMILES,ERa coact inh,RORa activator,ERa coact pot,ERb SRC1 inh,Pyk2 oligo antag,SF1 activator
Clc1ccc(C(c2nnnn2C2CCCC2)N2CCN(c3nc4ccccc4s3)CC2)cc1 (configuration not stated),-13,.,100,-5,-3.3*,.
C=CCn1c(SCC(=O)c2cccs2)nc2sc(CC)cc2c1=O,-4,-21,122,-9,-3.2*,-27
CCc1c(C)nc(SCC(N)=O)c(C#N)c1C,10,.,108,-27,0.89,.
CCOC(=O)CC1=CC(C)(CC(=O)OCC)C(C#N)(C#N)C(N)=C1C#N (configuration not stated),-25,-21,109,5,0.72,-18
CC(C)(/C=N/O)/[N+]([O-])=C/c1ccco1,-7,11,112,-3,0.35,-2
Cc1ccc(NS(=O)(=O)c2ccc(OCC(=O)NCc3ccco3)cc2)cc1,-12,0,97,-7,1,-8
O=C(C(Cl)Cl)N1c2ccccc2OCC1c1ccccc1 (configuration not stated),.,.,.,.,-1.7,.
COc1cc(C(=O)Nc2ccccn2)cc(OC)c1OC,-22,-2,107,-21,-1,7
Cc1ccc(-n2ncc3c2ncn2c(-c4ccncc4)nnc32)cc1,66*[fluorescence artefact?],23,89,31,.,-4
COC(=O)/C(=C\Nc1ccc(Cl)cc1Cl)NC(=O)c1ccccc1,4,.,100,1,-1.2,.
